Bioassay records: PubChem, several laboratories
Apaf-1 inh – inhibitors of human Apaf-1 apoptosome | O14727 | reconstituted apoptosome caspase-3 activity, DEVD-Rh110 fluorescence | inhibition, % at 20 µM | actives 0.71% (n = 330,000); active = inhibition of at least 40% at 20 µM;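 also: plate controls were DMSO wells for no effect and DEVD-CHO caspase inhibitor wells for full effect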
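Assay system – apoptosome proteins · Medium – Hepes buffer, pH 7.5 · Also added – cytochrome c with DEVD-Rh110 · Timing – 30 min compound preincubation, 50 min activation, room temperature · Detection – Rh110 fluorescence, excitation 480 nm, emission 540 nm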
ANO1 activ – mouse TMEM16A channel activation, primary screen. HEK293 TMEM16A/YFP-H148Q/I152L, iodide quench fluorescence; stronger effect = lower value. actives 0.3% (n = 340,000). B-score at 10 µM. AID 623877;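 active = fluorescence-ratio B-score plate-corrected deviation score at least 3 library SD below zero, with starting fluorescence score within 5 deviations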;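 also: channel opened by trigger with iodide after compound preincubation; score built on the fluorescence ratio of max minus min over baseline; more negative score means more quench and so TMEM16A activation or potentiation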
UBC13 polyUb – inhibitors of human UBC13 polyubiquitin chain formation. P61088. TR-FRET. inhibition, % at 20 µM. actives 0.47% (n = 330,000). AID 485273; in the data active = inhibition above about 45%, passing the limit was not always enough
Target sequence (P61088 whole entry, looked up): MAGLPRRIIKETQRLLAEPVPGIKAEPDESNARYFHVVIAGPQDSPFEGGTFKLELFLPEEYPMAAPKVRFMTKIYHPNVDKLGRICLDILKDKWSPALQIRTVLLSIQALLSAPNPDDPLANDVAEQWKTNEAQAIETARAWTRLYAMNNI
DNA FID counter – fluorescent intercalator displacement, NS3 helicase counter-screen; inhibition, % at 7.9 µM; DNA fluorescent intercalator displacement, fluorescence; actives 0.17% (n = 290,000); in the data active = inhibition above about 37%;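 also: 0% = vehicle and 100% = reference compound; higher means more ethidium bromide displaced from hairpin DNA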
TMEM16A inh – inhibitors of mouse TMEM16A calcium-activated chloride channel; Q8BHY3; HEK293 TMEM16A/YFP iodide influx fluorescence, ionomycin; normalized B-score (activity score, 25-100; higher = stronger inhibition) at 10 µM; actives 1.2% (n = 310,000); AID 588511;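 active = ratio plate-corrected score three or more library SD toward inhibition, starting fluorescence score within five deviations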;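 also: score derived from kinetic fluorescence span divided by baseline fluorescence per well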
Starred values were filed as active, the others as inactive; i = inactive; · = not tested or not shown. The list is not random: actives were taken first. Their share in the collection is about 2.4%.

SMILES	Apaf-1 inh	ANO1 activ	UBC13 polyUb	DNA FID counter	TMEM16A inh
CCc1ccc(CN2CCC(N3CCC(C(=O)N4CCCC4)CC3)CC2)o1	-8	i	9	1	i
CCOc1ccc(-c2nc(C#N)c(NCc3ccco3)o2)cc1	16	i	12	-1	i
CN(C)c1cc(NC(=O)CN2CCCC2)c2ccccc2n1	13	i	-7	55*	i
CCS(=O)(=O)c1nc(S(=O)(=O)c2ccc(Cl)cc2)c(NCc2ccccn2)s1	0	i	-1	2	i
COc1ccc(/C=N/NC(=O)CSc2nnc(CCCc3ccc(OC)c(C)c3)o2)cc1	25	i	0	-16	100*
COc1ccc(N(C(=O)Nc2ccc(Cl)cc2)C2=NCCC2)cc1	-13	i	-1	0	25*
COCc1c(C(=O)N/N=C(/C)c2ccc(OCc3ccccc3)cc2)nnn1-c1nonc1N	-3	i	-10	-19	i
O=C(NCCCNC(=O)c1cccs1)c1cccs1	-3	-12*	-77	-2	i
CC1(C)CC(=O)C2=C(C1)OC(N)=C(C#N)C2c1cc2c(cc1[N+](=O)[O-])OCO2 (configuration not stated)	·	-5*	·	-7	i
CO/N=C/c1ccc(N2CCN(C(=O)c3ccc(F)cc3)CC2)c([N+](=O)[O-])c1	8	i	-17	-2	100*
CC(C)NC1=C(Cl)C(=O)c2ccccc2C1=O	63*	i	-368	5	i
COc1cccc(-c2nnn(CC(=O)Nc3ccc(C)cc3C)n2)c1OC	-16	i	-1	-2	25*
COc1ccc(C)cc1Nc1n[n+](-c2ccccc2)c(-c2ccc(N(C)C)cc2)s1	38	i	33	-13	i
C#CCOCCOCCOCCNc1nc(N2CCN(C(=O)CCCCCCCCCCNC(=O)Cn3cc(C[C@@H](C)O)nn3)CC2)nc(N2CCN(C(=O)CCCCCCCCCCNC(=O)[C@H](CCCCN)n3cc(C[C@@H](C)CC)nn3)CC2)n1	71*	i	122*	·	i
CC1CCN(c2ccc3nnc(CCC(=O)Nc4cccc(F)c4)n3n2)CC1	3	i	12	-42	i
Cc1nnc2n(C3CCCCC3)c(=O)c3c4c(sc3n12)CCC4	·	·	·	2	·
O=C(COC(=O)c1cc(S(=O)(=O)N2CCCC2)ccc1O)Nc1ccc(S(=O)(=O)N2CCOCC2)cc1	-20	i	6	-15	i
CC1Cc2ccccc2N1S(=O)(=O)c1cccc(C(=O)NCCCn2ccnc2)c1 (configuration not stated)	-1	i	-4	7	i
CCC1CCCCN1CCCNC(=O)c1cn(CC)c2ccc(S(=O)(=O)N3CCc4ccccc4C3)cc2c1=O (configuration not stated)	11	i	14	49*	i
C#CCOCCOCCOCCNc1nc(N2CCN(C(=O)CCCCCCCCCCNC(=O)[C@H]([C@@H](C)CC)n3cc(CCCCCN)nn3)CC2)nc(N2CCN(C(=O)CCCCCCCCCCNC(=O)[C@@H]([C@H](C)O)n3cc(C)nn3)CC2)n1	50*	-12*	118*	·	i
CC(=O)NC(c1ccccc1)c1c(O)ccc2ccccc12 (configuration not stated)	10	-6.5*	4	-14	i
CC(C)NC(=O)NNC(=O)c1nn(-c2ccc(F)cc2)ccc1=O	-7	i	33	-4	i
CC(=O)c1cc(-c2ccc(F)cc2)n(CCC(=O)Nc2cccc(C)n2)c1C	-4	i	-1	-17	i
O=C(Cc1cc(=O)[nH][nH]1)N/N=C/c1ccccc1Cl	77*	·	-2	-8	i
CCCOC(=O)c1ccc(NC(=O)c2ccccc2OC)cc1	16	i	4	-24	i
SMILES	Apaf-1 inh	ANO1 activ	UBC13 polyUb	DNA FID counter	TMEM16A inh
C[C@@H](NC(=O)c1[nH]cnc1C(=O)Nc1ccon1)c1ccccc1	-6	i	-8	·	·
Cc1ccc(C)c(-n2cc[nH]c2=S)c1	3	i	10	1	i
Cn1c(=O)n(C)c2cc(NS(=O)(=O)c3ccc(C(C)(C)C)cc3)ccc21	17	i	1	-21	25*
COc1cc(NC(=O)COc2ccc(-n3ccnc3)cc2)cc(OC)c1	22	i	-18	-6	i
CCCCCCN(C(=O)CCCCCN1C(=O)NC(c2ccc(-c3ccccc3)cc2)C(C(=O)OCc2ccccc2)=C1C)C(C(=O)NCCCC)c1cccc(C(=O)OC)c1 (configuration not stated)	79*	·	-28	·	·
CCN(CC)S(=O)(=O)c1ccc(OC)c(NC(=O)c2ccc([N+](=O)[O-])cc2)c1	21	i	-2	2	i
Cc1ccc2[nH]c(=O)c(C(c3nnnn3Cc3ccccc3)N3CCc4ccccc43)cc2c1 (configuration not stated)	29	i	5	-2	i
O=C(N/N=C/c1ccccc1[N+](=O)[O-])c1ccc(COc2ccccc2-c2ccccc2)cc1	6	i	-8	-10	i
COc1ccc(OC)c(CCNC(=O)Cn2nc(C)c3c(C)n(-c4ccc(C)cc4)nc3c2=O)c1	6	i	-2	-47	i
COc1cc(CN2CCN(C3CCC3)CC2CCO)cc(OC)c1 (configuration not stated)	-4	i	-1	6	i
NC(CCCCc1ccccc1)c1cccc2ccccc12 (configuration not stated)	22	·	54*	·	25*
O=S(=O)(c1ccc(Cl)cc1)N1CCCC1c1nc(-c2ccc(Cl)cc2)no1 (configuration not stated)	28	i	-15	-11	i
Cn1c(Sc2ccccc2Cl)c(C=O)c2ccccc21	7	i	26	-2	100*
COc1ccc(S(=O)(=O)N2CCOC2CNC(=O)C(=O)NCCCn2ccnc2)cc1OC (configuration not stated)	4	-15*	4	-4	i
CCc1cc(CNC(=O)CCc2nnc(CCCc3ccccc3)o2)on1	-3	i	-6	-10	i
Cc1cc(N2CCN(CC(O)C(F)(F)F)CC2)c2ccccc2n1 (configuration not stated)	1	i	-2	3	i
O=C(CCSC1=NCCCN1)c1ccc(F)cc1	·	i	·	·	·
Cc1oc2c(c(=O)c1C)C(=O)CC(c1ccccc1)C2 (configuration not stated)	-18	i	2	-3	i
CC(=O)c1ccc2c(c1)N(CCCN1CCC(CCO)CC1)c1ccccc1S2	14	i	15	·	i
Cc1[nH]c(=O)[nH]c(=O)c1S(=O)(=O)N(CC(C)C)CC(C)C	6	i	-4	-9	i
CCOc1cc(/C=C2\C(=O)N(c3ccc(C(N)=O)cc3)N=C2C)ccc1OC(=O)c1cccs1	93*	i	-51	-6	i
Oc1c(N=NC(=S)Nc2ccccc2F)c2ccccc2n1Cc1ccc(F)cc1	3	i	-42	-6	i
COC(=O)c1ccccc1C(=O)c1ccc2c(c1)NC(=O)CO2	-2	i	18	-5	i
COc1ccc(CN(C)C(=O)CCN(c2ccccc2)S(=O)(=O)c2ccc(C)cc2)c(OC)c1	37	i	9	·	25*
COc1ccccc1C(=O)Nc1nc(-c2ccc(S(=O)(=O)N3CCOCC3)cc2)cs1	17	i	5	0	100*
COc1ccc(-c2csc(NC(=O)CSc3nc(C)nc4sc(C(=O)O)c(C)c34)n2)cc1	8	i	-14	-19	i
